pIC50: −log10 of the molar value. The source made the active and inactive calls. The rule behind the calls is not given here.
Tests used:
Saccharomyces cerevisiae [1] = test: Growth inhibition of isogenic rad52-deficient Saccharomyces cerevisiae FM588 at 1 to 100 uM after 24 hrs by spectrophotometry; format: functional, organism-based
Saccharomyces cerevisiae [2] = test: Growth inhibition of Saccharomyces cerevisiae FM588 expressing wild type rad52 gene at 1 to 100 uM after 24 hrs by spectrophotometry; format: functional, organism-based
[3] = molecular target: DNA topoisomerase 2-alpha (Homo sapiens) (UniProt P11388); test: Inhibition of human DNA topoisomerase 2alpha-mediated DNA cleavage assessed as decrease in relaxation of supercoiled pRYG plasmid at 60 uM after 30 mins by agarose gel electrophoresis
Method in brief: (§1)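 Human Topo IIα, 1–2 units, with 250 ng supercoiled pRYG and 1 mM ATP in 5 mM Tris-HCl pH 7.5, 12.5 mM NaCl, 1 mM MgCl2, 0.5 mM DTT, 10 µg/mL albumin. Compound added in DMSO, 1% final. Incubated 37 °C for 30 min, stopped with SDS/EDTA, proteinase K digestion. 1% agarose in TBE without ethidium bromide, stained afterwards. Inhibition scored at 100, 60 and 30 µM.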

[4] = molecular target: DNA topoisomerase 2-alpha (Homo sapiens) (UniProt P11388); test: Inhibition of human DNA topoisomerase 2alpha-mediated relaxation of supercoiled pRYG plasmid DNA assessed as formation of linearized DNA at 100 uM after 30 mins by agarose gel electrophoresis relative to vehicle-treated control in presence of ethidium bromide
Method in brief: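 Cleavage-complex assay set up as the Topo IIα relaxation reaction, but with 10 units of hTopoIIα added 1–3 min before 100 µM compound in 1% DMSO. Etoposide as positive control. Electrophoresis in TAE containing 0.5 µg/mL ethidium bromide to resolve the linearized intermediate.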

HEL = test: Antiproliferative activity against human HEL cells after 48 hrs by MTT assay; format: functional, cell-based
Method in brief: (§2)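 Cells seeded at 10,000 per well; compound or vehicle (0.1% DMSO final) added 24 h after plating and left 48 h. MTT added at 0.5 mg/mL final for 3 h at 37 °C, formazan dissolved in SDS–HCl (20% SDS, 0.02 M HCl), absorbance at 570 nm. IC50 by non-linear regression; mean SD, n = 3.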

SK-BR-3 = test: Antiproliferative activity against human SKBR3 cells after 48 hrs by MTT assay; format: functional, cell-based; settings: SK-BR-3, 48 h; method in brief: as §2
[5] = molecular target: T1, DNA topoisomerase 1 (Homo sapiens) (UniProt P11387); test: Inhibition of DNA topoisomerase 1 (unknown origin)-mediated relaxation of supercoiled pBSKS plasmid DNA assessed as formation of nicked form of DNA at 1 00 uM after 30 mins by agarose gel electrophoresis in presence of ethidium bromide
T1 sequence (whole entry): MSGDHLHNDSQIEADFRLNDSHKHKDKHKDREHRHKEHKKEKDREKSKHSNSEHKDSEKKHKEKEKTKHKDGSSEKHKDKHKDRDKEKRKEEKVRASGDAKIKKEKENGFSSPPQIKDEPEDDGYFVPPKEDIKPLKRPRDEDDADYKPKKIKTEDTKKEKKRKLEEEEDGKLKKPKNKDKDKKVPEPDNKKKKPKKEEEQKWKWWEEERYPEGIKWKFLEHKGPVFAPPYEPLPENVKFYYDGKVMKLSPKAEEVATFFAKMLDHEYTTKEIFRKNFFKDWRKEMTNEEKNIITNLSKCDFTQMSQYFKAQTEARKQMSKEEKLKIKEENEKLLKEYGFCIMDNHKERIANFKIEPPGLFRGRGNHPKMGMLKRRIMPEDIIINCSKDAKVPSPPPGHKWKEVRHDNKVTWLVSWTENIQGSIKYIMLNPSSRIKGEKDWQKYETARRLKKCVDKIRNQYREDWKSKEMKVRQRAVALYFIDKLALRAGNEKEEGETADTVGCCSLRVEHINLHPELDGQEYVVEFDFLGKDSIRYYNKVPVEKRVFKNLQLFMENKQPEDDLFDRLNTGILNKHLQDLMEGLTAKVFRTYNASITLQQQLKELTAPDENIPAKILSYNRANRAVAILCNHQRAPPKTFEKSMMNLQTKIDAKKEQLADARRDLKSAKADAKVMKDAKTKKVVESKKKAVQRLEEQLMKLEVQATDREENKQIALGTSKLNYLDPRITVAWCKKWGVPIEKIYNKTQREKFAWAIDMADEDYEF

[6] = molecular target: T1, DNA topoisomerase 1 (Homo sapiens); test: Inhibition of DNA topoisomerase 1 (unknown origin)-mediated DNA cleavage assessed as decrease in relaxation of supercoiled pBSKS plasmid at 1 00 uM after 30 mins by agarose gel electrophoresis
[7] = molecular target: DNA topoisomerase 2-alpha (Homo sapiens) (UniProt P11388); test: Inhibition of human DNA topoisomerase 2alpha-mediated DNA cleavage assessed as decrease in relaxation of supercoiled pRYG plasmid at 100 uM after 30 mins by agarose gel electrophoresis; method in brief: as §1
MCF7 = test: Antiproliferative activity against human MCF7 cells after 48 hrs by MTT assay; format: functional, cell-based; settings: MCF7, 48 h; method in brief: as §2
Saccharomyces cerevisiae [8] = test: Induction of DNA repair in Saccharomyces cerevisiae W3749-14C harboring Rad52-YFP assessed as increase in Rad52 foci formation at 100 uM after 3 hrs; format: functional, organism-based
Method in brief: (§3)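 RAD52-YFP yeast (W3749-14C) growing asynchronously treated 3 h at 25 °C with 100 µM compound in 1% DMSO; DMSO and phleomycin 25 µg/mL as controls. Cells micrographed. Mononucleated budded cells with bud over two-thirds mother size scored as G2-arrested. Foci per cell = total YFP foci / total cells.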

Saccharomyces cerevisiae [9] = test: Cell cycle arrest in Saccharomyces cerevisiae W3749-14C harboring RAD52-YFP assessed as accumulation at G2 Phase at 100 uM after 3 hrs; format: functional, organism-based; method in brief: as §3
[10] = molecular target: T2, Type II restriction enzyme XhoI (Xanthomonas vasicola) (UniProt Q9KVZ7); test: Inhibition of Xanthomonas vasicola Xho1 assessed as inhibition of endonucleolytic cleavage of pBSKS plasmid DNA at 100 uM by agarose gel electrophoresis
T2 sequence (whole entry): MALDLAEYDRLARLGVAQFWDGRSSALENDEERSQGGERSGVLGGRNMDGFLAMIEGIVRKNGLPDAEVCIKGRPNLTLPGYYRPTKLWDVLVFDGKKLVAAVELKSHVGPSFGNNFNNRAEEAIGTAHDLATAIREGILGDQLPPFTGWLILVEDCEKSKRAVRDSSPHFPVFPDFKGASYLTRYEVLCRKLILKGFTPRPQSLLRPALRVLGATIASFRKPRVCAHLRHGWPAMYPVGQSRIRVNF
Method in brief: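 XhoI digestion of pBSKS plasmid, which carries a single XhoI site, run like the Topo I reaction with compounds at 100 µM in 1% DMSO. Actinomycin D as intercalator control. Agarose gel separates supercoiled, nicked intermediate and linear product.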

[11] = molecular target: DNA topoisomerase 2-alpha (Homo sapiens) (UniProt P11388); test: Inhibition of human DNA topoisomerase 2alpha-mediated DNA cleavage assessed as decrease in relaxation of supercoiled pRYG plasmid at 30 uM after 30 mins by agarose gel electrophoresis; method in brief: as §1

Chain of DNA topoisomerase 2-alpha (Homo sapiens) (P11388 whole entry): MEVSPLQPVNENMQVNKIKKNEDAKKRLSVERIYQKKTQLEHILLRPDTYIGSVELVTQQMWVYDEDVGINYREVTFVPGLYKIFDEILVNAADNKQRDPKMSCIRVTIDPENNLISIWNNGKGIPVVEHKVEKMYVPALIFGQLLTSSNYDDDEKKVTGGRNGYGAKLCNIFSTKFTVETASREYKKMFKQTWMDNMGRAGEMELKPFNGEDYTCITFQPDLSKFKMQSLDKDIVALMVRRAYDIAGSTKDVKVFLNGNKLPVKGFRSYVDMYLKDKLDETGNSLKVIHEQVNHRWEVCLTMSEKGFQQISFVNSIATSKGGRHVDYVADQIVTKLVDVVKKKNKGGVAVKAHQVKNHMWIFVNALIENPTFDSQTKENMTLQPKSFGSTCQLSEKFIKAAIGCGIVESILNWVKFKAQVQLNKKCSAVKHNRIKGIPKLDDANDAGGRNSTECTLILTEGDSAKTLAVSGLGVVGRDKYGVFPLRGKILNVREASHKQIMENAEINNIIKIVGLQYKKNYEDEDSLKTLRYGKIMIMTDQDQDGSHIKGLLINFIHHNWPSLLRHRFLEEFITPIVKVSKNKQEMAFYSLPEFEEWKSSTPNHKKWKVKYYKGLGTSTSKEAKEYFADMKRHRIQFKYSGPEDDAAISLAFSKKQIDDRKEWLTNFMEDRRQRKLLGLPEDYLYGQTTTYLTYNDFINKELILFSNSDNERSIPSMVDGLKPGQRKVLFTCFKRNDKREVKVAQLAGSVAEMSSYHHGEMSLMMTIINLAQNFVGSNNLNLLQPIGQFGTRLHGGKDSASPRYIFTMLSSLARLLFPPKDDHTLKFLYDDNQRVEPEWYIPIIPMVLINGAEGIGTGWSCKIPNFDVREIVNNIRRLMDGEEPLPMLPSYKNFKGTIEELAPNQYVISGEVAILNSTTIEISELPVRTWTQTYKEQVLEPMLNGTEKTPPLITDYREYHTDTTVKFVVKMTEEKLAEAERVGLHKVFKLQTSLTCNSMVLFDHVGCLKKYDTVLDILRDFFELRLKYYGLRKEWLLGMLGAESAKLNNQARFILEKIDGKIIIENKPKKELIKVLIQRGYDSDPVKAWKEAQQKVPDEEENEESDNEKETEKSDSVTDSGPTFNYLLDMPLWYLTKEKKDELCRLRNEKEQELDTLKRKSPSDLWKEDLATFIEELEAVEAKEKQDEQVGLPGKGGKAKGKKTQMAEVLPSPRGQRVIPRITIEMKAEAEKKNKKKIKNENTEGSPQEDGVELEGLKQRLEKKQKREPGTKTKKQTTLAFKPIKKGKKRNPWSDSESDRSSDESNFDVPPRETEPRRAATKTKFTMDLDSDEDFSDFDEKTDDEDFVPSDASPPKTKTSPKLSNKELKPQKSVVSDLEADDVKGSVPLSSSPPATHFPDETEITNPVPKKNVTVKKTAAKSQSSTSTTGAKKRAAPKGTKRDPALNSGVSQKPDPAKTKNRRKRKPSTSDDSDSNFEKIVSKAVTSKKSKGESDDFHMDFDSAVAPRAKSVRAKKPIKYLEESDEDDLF

SMILES	growth inhibition (GI) (Saccharomyces cerevisiae [1])	growth inhibition (GI) (Saccharomyces cerevisiae [2])	inhibition [3]	inhibition [4]	pIC50 (HEL)	pIC50 (SK-BR-3)	inhibition [5]	inhibition [6]	inhibition [7]	pIC50 (MCF7)	Activity (Saccharomyces cerevisiae [8])	Activity (Saccharomyces cerevisiae [9])	inhibition [10]	inhibition [11]
CN(C)CCN1C(=O)c2cccc3cc(N)cc(c23)C1=O [AMONAFIDE]	Active	inactive	Active	Active	5.47	5.13	–	–	–	–	–	–	–	–
COc1cccc(-c2ccc3c4c(cccc24)C(=O)N(CCN(C)C)C3=O)c1	–	–	–	–	–	< 4.52	inactive	Active	Active	< 4.52	–	–	–	–
COc1ccccc1-c1cc2c3c(cccc3c1)C(=O)N(CCN(C)C)C2=O	–	–	–	–	–	4.92	inactive	–	Active	4.59	–	–	–	–
COc1cccc(-c2cc3c4c(cccc4c2)C(=O)N(CCN(C)C)C3=O)c1	–	Active	Active	Active	5.57	6.52	inactive	Active	–	6.30	Active	Active	Active	–
CN(C)CCN1C(=O)c2cccc3cc(-c4cccc([N+](=O)[O-])c4)cc(c23)C1=O	–	Active	–	Active	6.22	5.92	–	–	–	–	Active	Active	–	Active
COc1ccc(-c2ccc3cccc4c3c2C(=O)N(CCN(C)C)C4=O)cc1	inactive	–	–	–	–	< 4.52	inactive	–	inactive	< 4.52	–	–	–	–
COc1ccccc1-c1ccc2cccc3c2c1C(=O)N(CCN(C)C)C3=O	–	–	–	–	–	4.62	inactive	–	inactive	4.62	–	–	–	–
CN(C)CCN1C(=O)c2cccc3cc(-c4cccc(N)c4)cc(c23)C1=O	Active	–	–	Active	4.87	4.85	–	–	inactive	–	–	–	–	–
CN(C)CCN1C(=O)c2cccc3cc(-c4cccc(C(F)(F)F)c4)cc(c23)C1=O	–	Active	Active	Active	5.80	5.92	–	–	–	–	Active	Active	–	–
COc1ccc(-c2ccc3c4c(cccc24)C(=O)N(CCN(C)C)C3=O)cc1	–	–	Active	–	–	4.56	inactive	Active	–	< 4.52	–	–	–	–
COc1ccccc1-c1ccc2c3c(cccc13)C(=O)N(CCN(C)C)C2=O	inactive	–	–	–	–	< 4.52	inactive	–	inactive	< 4.52	–	–	–	–
CN(C)CCN1C(=O)c2cccc3cc(-c4cccc(O)c4)cc(c23)C1=O	Active	–	–	Active	5.15	5.36	–	–	Active	–	–	–	–	–
COc1cccc(-c2ccc3cccc4c3c2C(=O)N(CCN(C)C)C4=O)c1	–	–	–	–	–	< 4.52	–	–	–	< 4.52	–	–	–	–
COc1ccc(-c2cc3c4c(cccc4c2)C(=O)N(CCN(C)C)C3=O)cc1	Active	–	–	–	–	5.82	inactive	–	Active	5.12	–	–	–	–
CN(C)CCN1C(=O)c2cccc3cc(-c4ccccc4)cc(c23)C1=O	–	Active	–	Active	5.22	6.10	–	–	–	–	Active	Active	–	Active

Source: ChEMBL document CHEMBL2439982, “Synthesis and study of antiproliferative, antitopoisomerase II, DNA-intercalating and DNA-damaging activities of arylnaphthalimides” (Bioorg Med Chem, 2013)
